Assay outcomes: PubChem, several laboratories
SUMO1 PPI mod = SUMO1-SIM interaction modulation | P63165 | SUMO1 binding to a labelled peptide, TR-FRET, 1 h | inhibition, % at 20 µM | hit rate 0.33% among 360,000 | AID 602429; in the data active = inhibition above about 37%
Target sequence (P63165 whole entry, looked up): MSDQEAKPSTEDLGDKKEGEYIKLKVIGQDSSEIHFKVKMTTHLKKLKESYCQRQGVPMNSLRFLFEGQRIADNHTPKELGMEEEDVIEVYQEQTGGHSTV
LMPTP block = LMPTP (human) inhibition | P24666 | recombinant LMPTP-A, OMFP fluorogenic substrate, fluorescence intensity | inhibition, % at 20 µM | hit rate 0.22% among 360,000 | AID 651560;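 active = compounds that cut the enzyme signal by at least half of the control window in the single-dose screen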;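 also: plate controls were DMSO wells with enzyme plus substrate for no effect and substrate without enzyme for full effect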
Target sequence (P24666 whole entry, looked up): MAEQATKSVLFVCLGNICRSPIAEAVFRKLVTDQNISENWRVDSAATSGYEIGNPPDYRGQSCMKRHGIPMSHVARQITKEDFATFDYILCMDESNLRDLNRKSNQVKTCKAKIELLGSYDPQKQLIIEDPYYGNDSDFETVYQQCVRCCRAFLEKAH
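material = LMPTP-A | quantity = 0.625 nM enzyme | reagent = OMFP substrate, 400 µM final | buffer or medium = Bis-Tris pH 6.0, DTT, detergent | detection = endpoint fluorescence intensity from OMFP dephosphorylation | dosing = single 20 µM dose | read-out basis = % inhibition relative to no-enzyme and uninhibited control wells | control set = no-enzyme and uninhibited controls | timing = 50 min at room temperature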
DNMT1 inh = blocks human DNA methyltransferase DNMT1; DNMT1 molecular beacon, Hinp1I cleavage, fluorescence; inhibition (reported as % activation of signal), % at 10 µM; hit rate 0.83% among 360,000; in the data active = inhibition above about 50%
Scp1 inh = inhibitors of human Scp-1 phosphatase; Q9GZU7; Recombinant Scp1, phosphopeptide, malachite green phosphate absorbance; inhibition, % at 20 µM; hit rate 0.88% among 340,000;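 active = inhibition above about 50% at 20 µM, limit read from the data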;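 also: plate controls were DMSO wells with enzyme for no effect and wells lacking enzyme for full effect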
Target sequence (Q9GZU7 76-261 limits assumed): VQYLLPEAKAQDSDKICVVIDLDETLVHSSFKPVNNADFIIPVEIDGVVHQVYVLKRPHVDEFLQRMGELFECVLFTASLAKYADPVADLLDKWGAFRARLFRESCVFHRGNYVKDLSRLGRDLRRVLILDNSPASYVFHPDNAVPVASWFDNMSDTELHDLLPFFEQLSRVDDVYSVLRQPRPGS
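Assay system: SCP-1 catalytic fragment, aa 76-261 | Buffer or medium: Tris acetate buffer pH 5.5 with MgCl2 and Tween-20 | Compound: One concentration, 20 µM, with 1.0% DMSO | Also added: Phospho 17-mer peptide substrate | Signal: Absorbance at 630 nm | Incubation: 45 min enzyme reaction at room temperature | Measure: % inhibition of SCP-1 phosphate liberation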
F508del corr = CFTR F508del correction in bronchial cells. CFBE cells, YFP halide quenching; stimulated with forskolin plus potentiator P3; % fluorescence drop versus neutral controls. activity (quench increase), % at 7.58 µM. hit rate 0.36% among 350,000. AID 720511;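 active = mean added fluorescence quench of at least 8% versus neutral control, with both replicates also reaching 8%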;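 also: cells transiently co-express mutant CFTR-F508del with the halide-sensitive YFP; corrector assay measuring rescue of mutant channel to the surface after 24 h compound exposure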
STEP inh = inhibitors of human striatal-enriched phosphatase STEP; hit rate 0.25% among 360,000; AID 588621; inhibition, % at 20 µM; recombinant STEP, OMFP fluorogenic substrate, fluorescence; P54829;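 active = inhibition at 20 µM, scaled per plate between control wells, above about 37%, limit read from the data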;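 also: 0% = DMSO with enzyme and substrate and 100% = substrate only without enzyme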
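Also added – OMFP at 25 µM · Test system – STEP tyrosine phosphatase · Technique – FITC-channel fluorescence of OMFP product · Schedule – 20 min at room temperature, dark · Evaluation – control-normalized % inhibition with plate pattern correction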
Numbers without * were called inactive; · = no result shown. Compounds with a hit are over-represented: about 1.6% of the library has one in this group of screens.

SMILES	SUMO1 PPI mod	LMPTP block	DNMT1 inh	Scp1 inh	F508del corr	STEP inh
N#Cc1ccc(-c2ccc3c(c2)[C@@H]2[C@@H](CCN2C(=O)C2CCC2)[C@H](CO)N3)cc1	·	·	·	·	-1	·
CO[C@@H]1CN(C)C(=O)c2ccc(NC(=O)C3CCOCC3)cc2OC[C@H](C)N(Cc2cccnc2)C[C@H]1C	·	·	·	·	1	·
C[C@H]1CN([C@@H](C)CO)C(=O)c2cc(-c3cccc(C(=O)N(C)C)c3)cnc2O[C@H]1CN(C)C	·	·	·	·	0	·
Cc1cc(OCC(=O)Nc2cccnc2)c2c(C)c(C)c(=O)oc2c1	76*	2	5	2	2	4
C[C@@H]1CN([C@H](C)CO)C(=O)Cc2cc(NS(=O)(=O)c3ccc(F)cc3)ccc2O[C@@H]1CN(C)S(=O)(=O)c1ccccc1	·	·	·	·	0	·
COc1ccc(C(=O)NNC(=O)c2ccc3ccccc3c2O)cc1	3	-2	-2	21	-1	6
CCn1cc(C(=O)O)c(=O)c2cc(F)c(N3CCN(C(=S)NC(=O)c4cc(OC)cc(OC)c4)CC3)cc21	12	63*	3	7	0	5
CCN(C[C@H]1N[C@H](CO)[C@@H]1c1ccc(-c2cccc(C#N)c2)cc1)C(C)=O	·	·	·	·	5	·
CN(C[C@@H]1N[C@H](CO)[C@H]1c1ccccc1)C(=O)c1ccccn1	·	·	·	·	8.6*	·
Nc1sc(-c2ccccc2)cc1-c1n[nH]c(=S)n1C1CCCCC1	1	1	-3	-4	13*	-1
O=C1c2cccc3c([N+](=O)[O-])ccc(c23)C(=O)N1O	32	22	71*	83*	1	10
C=CC1c2cc(OC)c(OC)cc2CC(C)N1Cc1ccc(OC)cc1 (stereo unspecified)	·	·	·	·	18*	·
CCOC(=O)C1Nc2ccc(C(=O)O)cc2C2C=CCC12 (stereo unspecified)	48*	2	60*	36	-4	42*
CN=c1scc(-c2ccccc2F)n1/N=C/c1ccc(O)c(O)c1O	-14	57*	-10	22	-1	8
C#CCOCCOCCOCCNc1nc(N2CCN(C(=O)CCCCCCCCCCNC(=O)Cn3cc(C[C@@H](C)O)nn3)CC2)nc(N2CCN(C(=O)CCCCCCCCCCNC(=O)[C@H](CCCN=C(N)N)n3cc(C[C@@H](C)CC)nn3)CC2)n1	106*	13	-108	25	·	5
CC(C)(C)c1ccccc1NC(=O)CN1C(=O)NC2(CCCCCC2)C1=O	0	-1	5	-5	30*	-1
C/C(=N\NC(=O)c1c(Cl)c(C)nn1C)c1ccc(NC(=O)C2CCC2)cc1	-5	-1	2	3	11*	-2
O=C(CN(C1CCCCC1)S(=O)(=O)c1ccc(F)cc1)NCC1CCCO1 (stereo unspecified)	-40	0	-4	-5	21*	2
C[C@@H]1CN([C@H](C)CO)S(=O)(=O)c2ccc(-c3ccncc3)cc2O[C@@H]1CN(C)C(=O)C1CCC1	·	·	·	·	1	·
C[C@H]1CN([C@@H](C)CO)C(=O)c2cccc(NC(=O)c3ccncc3)c2O[C@@H]1CN(C)Cc1ccc2c(c1)OCO2	·	·	·	·	1	·
COc1ccc(N=Cc2cc(Cc3ccccc3Cl)cc([N+](=O)[O-])c2O)cc1OC	-21	1	-6	67*	·	0
COc1ccc2oc(=Nc3ccc(C(=O)O)cc3)c(C(=O)NCc3ccco3)cc2c1	65*	1	4	-9	-1	-3
Cc1ccc(-n2sc3ccccc3c2=O)cc1S(=O)(=O)N1CCCCC1	18	-1	6	97*	-3	1
C(=N\n1c2ccccc2c2ccccc21)/c1ccccc1	-5	2	-2	-8	·	-1
CN1CCN(C(=O)c2ccc(S(=O)(=O)N(C)c3ccccc3)cc2)CC1	-2	0	2	·	-3	1
CCC(=O)N(C)C[C@@H]1Oc2cc(-c3ccc(C)cc3)ccc2S(=O)(=O)N([C@@H](C)CO)C[C@@H]1C	·	·	·	·	0	·
Cc1noc(C)c1NC(=O)Nc1ccc2c(c1)C(=O)N([C@@H](C)CO)C[C@@H](C)[C@@H](CN(C)C(=O)Nc1ccc(F)cc1)OCCCC[C@@H](C)O2	·	·	·	·	0	·
C[C@@H]1CN([C@H](C)CO)C(=O)c2cc(C#Cc3ccccn3)cnc2O[C@@H]1CN(C)Cc1ccncc1	·	·	·	·	0	·
COc1ccc(C(=O)C[N+]2(C)CCOCC2)cc1	3	0	-10	101*	-1	-2
CC(C)NC(=O)N(C)C[C@H]1Oc2ccc(NS(=O)(=O)c3cccs3)cc2CC(=O)N([C@H](C)CO)C[C@@H]1C	·	·	·	·	1	·
